Measured values gathered from unrelated publications.
Each line is one published result; the experiments were not run side by side.

| Structure (SMILES) | target | test | conditions | measurement | result |
| --- | --- | --- | --- | --- | --- |
| CC[C@@H]1CN2CC[C@@]3(O)C(=Nc4cccc(C)c43)[C@@H]2C[C@@H]1/C(=C\OC)C(=O)OC | Delta-type opioid receptor (OPRD1, Homo sapiens, UniProt P41143) | β-arrestin recruitment, agonist |  | Emax | > 100% |
| CNCCN1CCC(OCc2ccccc2)CC1 | Protein arginine N-methyltransferase 6 (PRMT6, Homo sapiens, UniProt Q96LA8) | thermal stability, DSF | 200 µM | ΔTm | 11.3 °C |
| CCN(CC)CCCC[C@H](NC(=O)[C@H](CC(C)C)NC(=O)[C@H](C)NC(=O)[C@H](Cc1ccccc1)NC(=O)c1ccc(C(C)(C)C)cc1)C(=O)N[C@@H](CO)C(=O)OC | Histone acetyltransferase p300 (EP300, Homo sapiens, UniProt Q09472) | thermal stability, DSF | 25 µM | ΔTm | 0.7 °C |
| C#Cc1n[nH]c2c(-c3cn(C(C)c4ccccn4)c(=O)[nH]c3=O)cc(F)cc12 (stereo not shown) | Insulin-like growth factor 1 receptor (IGF1R, Homo sapiens, UniProt P08069) | enzyme activity, inhibitor | 1 µM | inhibition | -0.9% |
| COc1ccc(S(=O)(=O)N(CC(=O)NO)CC(C)C)cc1 | Neutrophil collagenase (MMP8, Homo sapiens, UniProt P22894) | enzyme activity, inhibitor | 0.1 µM | inhibition | 43% |
| Cc1nn(C)cc1-c1nc2c(N3CCN(Cc4ccc(Cl)cc4)CC3)c(Cl)cnc2[nH]1 | Tyrosine-protein kinase ABL1, non-phosphorylated (ABL1, Homo sapiens, UniProt P00519, F317L) | binding, competition with immobilised ligand | 1 µM | remaining binding | 100% |
| Cn1cc(-c2cc(F)cc(N3CCn4c(cc5c4CCCC5)C3=O)c2CO)cc(Nc2ccc(N3CCN(C4COC4)CC3)cn2)c1=O | Tyrosine-protein kinase ABL1 (ABL1, Homo sapiens, UniProt P00519, T315I) | enzyme activity, inhibitor | 0.1 µM | inhibition | 4% |
| O=C(O)C(F)(F)C(F)(F)C(F)(F)C(F)(F)C(F)(F)C(F)(F)C(F)(F)F | Solute carrier family 22 member 11 (SLC22A11, Homo sapiens, UniProt Q9NSA0) | transporter uptake, substrate | pH 6.8 | Km | 9.95 µM |
| Nc1ncc(-c2nc(N3CCOCC3)nc(N3CCOCC3)n2)c(C(F)F)n1 | Androgen receptor (AR, Homo sapiens, UniProt P10275) | cell-free assay, radioligand | 10 µM | remaining signal | 89.3% |
| COc1ncccc1-c1cnn2ccc(N3CCN(C(=O)OC(C)C)CC3)nc12 | Receptor-interacting serine/threonine-protein kinase 4 (RIPK4, Homo sapiens, UniProt P57078) | binding, competition with immobilised ligand | 1 µM | remaining binding | 70% |
